This note sets out measurements from ChEMBL document CHEMBL3779766, “Synthesis and biological evaluation of quinoline analogues of flavones as potential anticancer agents and tubulin polymerization inhibitors” (Eur J Med Chem, 2016).

In experiment [1] the test system is A2780. Nature of the experiment: Antiproliferative activity against human A2780 cells assessed as cell viability after 48 hrs by MTT assay. Type of experiment: functional, cell-based. Conditions: A2780, 48 h. The method, boiled down:
(§1)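 Cancer cells were seeded at 5×10³ per well in RPMI complete medium. The next day the medium was replaced with a range of test concentrations, with a no-drug RPMI control. Plates ran 48 h at 37 °C, then MTT (4 mg/mL solution) was added for 3 h. Formazan was dissolved in DMSO and absorbance read at 540 nm. Triplicate determinations.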

Experiment [2] has as its system MCF7. Put plainly: Antiproliferative activity against human MCF7 cells assessed as cell viability after 48 hrs by MTT assay. Particulars: MCF7, 48 h. In kind it is functional, cell-based. The method, boiled down:
as §1
A general note: Tetrazolium assays rely on reduction of a dye to a coloured formazan, in cell work by metabolically active cells.

Experiment [3] has as its target T1, Tubulin (Sus scrofa) (UniProt P02554+P02550). Nature of the experiment: Inhibition of porcine brain tubulin polymerization at 100 uM measured for 1 hr by fluorescence assay. The method, boiled down:
(§2)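 Polymerization was tracked by a fluorescent reporter incorporating into microtubules (ex 360/em 420 nm) every 1 min for 1 h. Controls were paclitaxel 3 µM (stabilizer) and CA-4 10 µM (destabilizer).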

Experiment [4] in a line: Antiproliferative activity against human MCF7/MX cells assessed as cell viability after 48 hrs by MTT assay. In kind it is functional, cell-based. The method, boiled down:
as §1

The test system of experiment [5] is A2780. Put plainly: Antiproliferative activity against cisplatin resistant human A2780 cells assessed as cell viability after 48 hrs by MTT assay. In kind it is functional, cell-based. Particulars: A2780, 48 h. The method, boiled down: as §1
For experiment [6], the target named is T1, Tubulin (Sus scrofa). Put plainly: Inhibition of porcine brain tubulin polymerization at 50 uM measured for 1 hr by fluorescence assay. Summed up: as §2
Experiment [7] in a line: Cell cycle arrest in human MCF7/MX cells assessed as accumulation at G2/M phase at 3 uM after 72 hrs by propidium iodide staining based flow cytometry (reference value: 5.68%). Type of experiment: functional. For orientation: In flow cytometry, cells or beads pass a laser one at a time.
Experiment [8] relates to MCF7. Put plainly: Cell cycle arrest in human MCF7 cells assessed as accumulation at G2/M phase at 3 uM after 72 hrs by propidium iodide staining based flow cytometry (reference value: 6.18%). Type of experiment: functional.
Experiment [9] deals with A2780. Nature of the experiment: Cell cycle arrest in human A2780 cells assessed as accumulation at G2/M phase at 3 uM after 24 hrs by propidium iodide staining based flow cytometry (reference value: 12.71%). Type of experiment: functional.
The subject of experiment [10] is A2780. Put plainly: Cell cycle arrest in cisplatin resistant human A2780 cells assessed as accumulation at G2/M phase at 3 uM after 24 hrs by propidium iodide staining based flow cytometry (reference value: 19.63%). In kind it is functional.
Experiment [11] addresses T1, Tubulin (Sus scrofa). Conditions: 10 uM.
Experiment [12] relates to MCF7. Nature of the experiment: Cell cycle arrest in human MCF7 cells assessed as accumulation at G2/M phase at 100 uM after 72 hrs by propidium iodide staining based flow cytometry (reference value: 6.18%). Type of experiment: functional.
Experiment [13] relates to A2780. Nature of the experiment: Cell cycle arrest in human A2780 cells assessed as accumulation at G2/M phase at 100 uM after 24 hrs by propidium iodide staining based flow cytometry (reference value: 12.71%). In kind it is functional.
The nature of experiment [14]: Cell cycle arrest in human MCF7/MX cells assessed as accumulation at G2/M phase at 100 uM after 72 hrs by propidium iodide staining based flow cytometry (reference value: 5.68%). Type of experiment: functional.
Experiment [15] relates to A2780. Put plainly: Cell cycle arrest in cisplatin resistant human A2780 cells assessed as accumulation at G2/M phase at 100 uM after 24 hrs by propidium iodide staining based flow cytometry (reference value: 19.63%). In kind it is functional.
The subject of experiment [16] is MCF7. Put plainly: Cell cycle arrest in human MCF7 cells assessed as accumulation at G2/M phase at 50 uM after 72 hrs by propidium iodide staining based flow cytometry (reference value: 6.18%). Type of experiment: functional.
The subject of experiment [17] is MCF7/MX. Nature of the experiment: Induction of apoptosis in human MCF7/MX cells assessed as accumulation at sub G1 phase at 50 uM after 72 hrs by propidium iodide staining based flow cytometry. Type of experiment: functional, cell-based. The method, boiled down: (§3)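 2.5×10⁵ cells were seeded in 6-well plates for 24 h, then treated for 72 h alongside a vehicle control (0.05% DMSO). Cells were ethanol-fixed (70%), then incubated 0.5 h at 37 °C with RNase A (1 mg/mL) plus propidium iodide. Flow cytometry (FL2) gave the percentage of cells in the sub-G1 region as the apoptotic fraction.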

The nature of experiment [18]: Cell cycle arrest in human MCF7/MX cells assessed as accumulation at G2/M phase at 50 uM after 72 hrs by propidium iodide staining based flow cytometry (reference value: 5.68%). In kind it is functional.
The test system of experiment [19] is A2780. Nature of the experiment: Cell cycle arrest in human A2780 cells assessed as accumulation at G2/M phase at 50 uM after 24 hrs by propidium iodide staining based flow cytometry (reference value: 12.71%). Type of experiment: functional.
Experiment [20] has as its system A2780. Nature of the experiment: Induction of apoptosis in cisplatin resistant human A2780 cells assessed as accumulation at sub G1 phase at 50 uM after 72 hrs by propidium iodide staining based flow cytometry. In kind it is functional, cell-based. Summed up:
as §3

Experiment [21] has as its system MCF7. Nature of the experiment: Induction of apoptosis in human MCF7 cells assessed as accumulation at sub G1 phase at 50 uM after 72 hrs by propidium iodide staining based flow cytometry. In kind it is functional, cell-based. Summed up:
as §3

Experiment [22] concerns A2780. Put plainly: Cell cycle arrest in cisplatin resistant human A2780 cells assessed as accumulation at G2/M phase at 50 uM after 24 hrs by propidium iodide staining based flow cytometry (reference value: 19.63%). Type of experiment: functional.
Experiment [23] deals with A2780. Put plainly: Induction of apoptosis in human A2780 cells assessed as accumulation at sub G1 phase at 50 uM after 72 hrs by propidium iodide staining based flow cytometry. Type of experiment: functional, cell-based. The method, boiled down: as §3

The source made the active and inactive calls. No cut-off for these calls is given here.

T1 sequence (P02550 whole entry, looked up): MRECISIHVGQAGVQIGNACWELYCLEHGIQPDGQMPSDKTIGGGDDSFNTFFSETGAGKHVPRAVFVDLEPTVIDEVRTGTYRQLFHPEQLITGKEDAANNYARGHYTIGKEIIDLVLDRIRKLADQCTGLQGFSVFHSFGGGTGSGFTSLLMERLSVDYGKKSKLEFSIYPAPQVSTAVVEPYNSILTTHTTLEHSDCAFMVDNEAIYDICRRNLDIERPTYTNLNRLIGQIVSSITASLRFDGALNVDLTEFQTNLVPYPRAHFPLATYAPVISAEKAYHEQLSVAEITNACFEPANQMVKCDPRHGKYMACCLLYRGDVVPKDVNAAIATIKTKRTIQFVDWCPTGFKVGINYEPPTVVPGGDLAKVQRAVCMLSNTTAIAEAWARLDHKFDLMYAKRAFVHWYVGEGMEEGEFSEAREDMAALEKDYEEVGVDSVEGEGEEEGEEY
T1 sequence (P02554 whole entry, looked up): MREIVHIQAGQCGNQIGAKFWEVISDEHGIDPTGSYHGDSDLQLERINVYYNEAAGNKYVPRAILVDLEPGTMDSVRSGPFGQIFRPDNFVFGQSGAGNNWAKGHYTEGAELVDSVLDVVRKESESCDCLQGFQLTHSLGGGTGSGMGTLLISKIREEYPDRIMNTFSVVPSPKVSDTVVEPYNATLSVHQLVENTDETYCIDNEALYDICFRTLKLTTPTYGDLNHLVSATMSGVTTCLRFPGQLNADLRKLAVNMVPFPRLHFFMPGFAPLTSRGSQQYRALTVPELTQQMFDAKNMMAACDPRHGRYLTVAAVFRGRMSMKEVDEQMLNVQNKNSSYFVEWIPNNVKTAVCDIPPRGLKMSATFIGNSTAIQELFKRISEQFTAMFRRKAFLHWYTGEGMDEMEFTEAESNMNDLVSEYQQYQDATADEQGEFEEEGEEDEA

On to `COc1cc2nc(-c3ccc(O)cc3O)cc(C(=O)O)c2c(OC)c1OC`, for which the IC50 in [1], in experiment [2], in [4] and in experiment [5] was over 100 µM throughout. The inhibition entry in experiment [3] is “Active”.

Regarding `COc1cc(-c2cc(CO)c3c(OC)c(OC)c(OC)cc3n2)ccc1O`, the IC50 in experiment [1] was determined as 9.19 µM; in experiment [2] it was 49.7 µM; in [4], 53.9 µM; in experiment [5], 52.2 µM.

Take `COc1ccc(-c2cc(CO)c3c(OC)c(OC)c(OC)cc3n2)cc1OC`: the inhibition entry in [6] is “Active”. Moreover, the IC50 in [1] worked out at 7.98 µM; in experiment [2] it was 60.7 µM; in experiment [4] it was 37.1 µM; in [5], 23.1 µM.

Turning to `COc1cc2nc(-c3ccc(O)cc3)cc(C(=O)O)c2c(OC)c1OC`, the IC50 in experiment [1], in experiment [2], in experiment [4] and in experiment [5] was over 100 µM throughout.

For the compound `COc1ccc(/C=C\c2cc(OC)c(OC)c(OC)c2)cc1O` [COMBRETASTATIN A4], the Activity in experiment [7] is 43.2%; in [8], 80.09%; in experiment [9], 78.38%; in experiment [10] it was 25.41%. Moreover, the half-inhibitory concentration (IC50) in experiment [1] stood at 2.84 µM; in experiment [2], 1.23 µM; in [4], 2.97 µM; in experiment [5], 2.95 µM. Also, the inhibition result in [11] was “Active”.

Take `COc1ccc(-c2cc(C(=O)O)c3c(OC)c(OC)c(OC)cc3n2)cc1`: the IC50 in [1], in experiment [2], in experiment [4] and in [5] was over 100 µM each time. Further, the inhibition result in experiment [3] was “Active”.

Consider `COc1cc2nc(-c3cccc(O)c3)cc(C(=O)O)c2c(OC)c1OC`, for which the 50% inhibitory concentration (IC50) in experiment [1], in [2], in experiment [4] and in [5] was over 100 µM throughout.

In the case of `COc1ccc(-c2cc(CO)c3c(OC)c(OC)c(OC)cc3n2)cc1`, in [6], the inhibition result was “Active”. The half-inhibitory concentration (IC50) was determined as 8.04 µM in experiment [1], 16.4 µM in [2], 39.8 µM in experiment [4] and 28.4 µM in experiment [5].

Take `COc1ccc(-c2cc(C(=O)O)c3c(OC)c(OC)c(OC)cc3n2)cc1OC`: the IC50 in [1], in experiment [2], in experiment [4] and in experiment [5] was over 100 µM throughout.

Take `COc1ccc(-c2cc(C(=O)O)c3c(OC)c(OC)c(OC)cc3n2)cc1O`: the Activity in experiment [12] stood at 8%; in experiment [13], 62.15%; in [14] it was 3.74%; in experiment [15], 43.12%. Further, the IC50 in experiment [1] is 38.7 µM; in [2], 56.3 µM; in experiment [4], 98.5 µM; in [5], over 100 µM. The inhibition entry in experiment [3] was “inactive”.

Consider `COc1cc(-c2cc(C(=O)O)c3c(OC)c(OC)c(OC)cc3n2)ccc1O`, for which the IC50 in [1], in experiment [2], in experiment [4] and in [5] was over 100 µM in each case. The inhibition result in experiment [3] was “Active”.

With `COc1cc(-c2cc(C(=O)O)c3c(OC)c(OC)c(OC)cc3n2)cc(OC)c1OC`, the IC50 in [1], in experiment [2], in experiment [4] and in experiment [5] was over 100 µM each time.

Take `COc1cc(-c2cc(CO)c3c(OC)c(OC)c(OC)cc3n2)cc(OC)c1OC`: the Activity in experiment [16] amounted to 79.59%; in experiment [18], 44.8%; in experiment [19] it was 79.59%; in [22], 62.31%. Besides, in experiment [6], the inhibition result was “Active”. Moreover, the outcome in experiment [17], in experiment [20], in [21] and in [23] was Active. The IC50 in experiment [1] is 11.4 µM; in [2], 16.3 µM; in experiment [4], 14.1 µM; in [5] it was 8.15 µM.

Regarding `COc1ccc(-c2cc(CO)c3c(OC)c(OC)c(OC)cc3n2)cc1O`, the inhibition result in experiment [6] is “Active”. The IC50 in [1] came out at 29.6 µM; in experiment [2] it was 59.5 µM; in experiment [4], 21.5 µM; in experiment [5], 43.3 µM.

Usually IC50 stands for the midpoint of a concentration-inhibition curve.
